Test results published in ChEMBL document CHEMBL3259535, “Synthesis, cytotoxic study and docking based multidrug resistance modulator potential analysis of 2-(9-oxoacridin-10(9H)-yl)-N-phenyl acetamides” (Eur J Med Chem, 2014).

Assays:
Format in all cases: functional, cell-based
A549 = assay: Antiproliferative activity against human A549 cells after 3 days by MTT assay; conditions: A549, 72 h
How it was run: (§1)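 Stock cells grown to confluence in DMEM with 10% inactivated FBS, penicillin, streptomycin and amphotericin B at 37 °C, 5% CO₂, then detached with trypsin-EDTA-glucose. About 10,000 cells per well were seeded; after 24 h, drug was added at five dose levels for 72 h. MTT was added for 3 h, formazan dissolved in propanol and read at 540 nm. IC50 was taken from dose-response curves, triplicate, mean ± SEM.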

HeLa = assay: Antiproliferative activity against human HeLa cells after 3 days by MTT assay; conditions: 72 h; how it was run: as §1
MCF7 = assay: Antiproliferative activity against human MCF7 cells after 3 days by MTT assay; conditions: MCF7, 72 h; how it was run: as §1

| SMILES | IC50 (A549) [µM] | IC50 (HeLa) [µM] | IC50 (MCF7) [µM] |
| --- | --- | --- | --- |
| O=C(Cn1c2ccccc2c(=O)c2ccccc21)Nc1ccccc1F | 23.3 | 25.4 | 29.2 |
| O=C(Cn1c2ccccc2c(=O)c2ccccc21)Nc1ccccc1 | 41.4 | 43.8 | 39.7 |
| O=C(Cn1c2ccccc2c(=O)c2ccccc21)Nc1cccc(Cl)c1 | 33.3 | 29.1 | 30.1 |
| O=C(Cn1c2ccccc2c(=O)c2ccccc21)Nc1ccc(Cl)cc1 | 34.9 | 32.3 | 31.2 |
| O=C(Cn1c2ccccc2c(=O)c2ccccc21)Nc1ccccc1[N+](=O)[O-] | 11.8 | 13.2 | 12.6 |
| O=C(Cn1c2ccccc2c(=O)c2ccccc21)Nc1ccc([N+](=O)[O-])cc1 | 19.7 | 17.2 | 14 |
| Cc1ccc(NC(=O)Cn2c3ccccc3c(=O)c3ccccc32)cc1 | 20.2 | 21.9 | 20.1 |
| COc1ccc(NC(=O)Cn2c3ccccc3c(=O)c3ccccc32)cc1 | 16.7 | 19.6 | 15 |
| O=C(Cn1c2ccccc2c(=O)c2ccccc21)Nc1ccc(O)cc1 | 17.4 | 22 | 15.6 |
| O=C(Cn1c2ccccc2c(=O)c2ccccc21)Nc1ccc(C(F)(F)F)cc1 | 20.5 | 23.2 | 26.4 |
| O=C(Cn1c2ccccc2c(=O)c2ccccc21)Nc1cccc(C(F)(F)F)c1 | 38.2 | 34.9 | 35.1 |
| O=C(Cn1c2ccccc2c(=O)c2ccccc21)Nc1ccccc1C(=O)O | 7.39 | 8.8 | 6.07 |
| O=C(Cn1c2ccccc2c(=O)c2ccccc21)Nc1ccc(C(=O)O)cc1 | 8.8 | 10.7 | 7.12 |
| O=C(Cn1c2ccccc2c(=O)c2ccccc21)Nc1ccc(F)cc1 | 24.5 | 26.6 | 27.5 |
| O=C(Cn1c2ccccc2c(=O)c2ccccc21)Nc1ccc(Br)cc1 | 35.1 | 32.2 | 33 |
